The record followed here is paper PMC6649664 (Cell host & microbe, 2019).

What all share (type): cell-based
One test deals with T1, MRGPRX2 (Homo sapiens, UniProt Q96LB1).
T1 sequence (Q96LB1 1-330): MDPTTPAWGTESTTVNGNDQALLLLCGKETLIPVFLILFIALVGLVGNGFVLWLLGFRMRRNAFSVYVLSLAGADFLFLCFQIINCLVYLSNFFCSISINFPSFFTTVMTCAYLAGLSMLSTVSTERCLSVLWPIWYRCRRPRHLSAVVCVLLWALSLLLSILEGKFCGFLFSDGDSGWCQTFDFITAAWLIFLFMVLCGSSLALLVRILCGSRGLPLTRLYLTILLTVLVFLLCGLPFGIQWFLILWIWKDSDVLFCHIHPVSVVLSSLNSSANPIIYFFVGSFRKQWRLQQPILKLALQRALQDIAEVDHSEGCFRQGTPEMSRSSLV
Briefly: Calcium imaging / FLIPR EC50 determination in HEK293 cells expressing MRGPRX2. The note with it: HEK293 cells stably expressing MRGPRX2 and Gα15. The method in brief: (§1)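 HEK293 cells stably co-expressing Gα15 with the receptor were seeded at 4 × 10^4 cells/well and cultured overnight. After dye loading for 60 min at 37°C and 15 min recovery at RT, fluorescence was recorded on a Flexstation for 120 s. Compound, dissolved in HBSS+HEPES, was added as a 3X solution at 30 s. Response was taken as maximum minus minimum signal, averaged from duplicate wells. EC50 was fitted per trial after normalising to that trial's peak response.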

Another test concerns the target T2, Mrgprb2 (Mus musculus, UniProt Q3KNA1).
T2 sequence (Q3KNA1 1-338): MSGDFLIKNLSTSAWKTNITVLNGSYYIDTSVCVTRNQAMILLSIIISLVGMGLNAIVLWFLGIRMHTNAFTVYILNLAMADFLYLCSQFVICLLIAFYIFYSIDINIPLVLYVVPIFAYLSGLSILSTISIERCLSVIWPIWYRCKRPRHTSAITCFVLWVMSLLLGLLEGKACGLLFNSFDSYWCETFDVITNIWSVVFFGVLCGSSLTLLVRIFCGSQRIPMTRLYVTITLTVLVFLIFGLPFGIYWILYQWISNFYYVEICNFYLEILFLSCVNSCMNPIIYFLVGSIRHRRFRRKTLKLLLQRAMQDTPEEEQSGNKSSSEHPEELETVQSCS
Briefly: Calcium imaging / FLIPR EC50 determination in HEK293 cells expressing Mrgprb2. The note with it: HEK293 cells stably expressing Mrgprb2 and Gα15. The method in brief:
as §1

A further test deals with LAD2 human mast cells. The test can be described thus: Mast cell degranulation assay. The note with it: 30 min at 37°C. The method in brief: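 LAD2 cells were washed and resuspended at 0.5 × 10^6 cells/mL in 0.4% BSA-HEPES buffer, then exposed to compound for 30 min at 37°C in 5% CO2. β-Hexosaminidase was measured in supernatants and in 0.1% Triton X-100 lysates by p-nitrophenyl N-acetyl-β-D-glucosamide hydrolysis in 0.1 M sodium citrate (pH 4.5) for 90 min at 37°C. Release is expressed as percent of total content.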

Take autoinducer-2 [AI-2]: the “activation of MRGPRX2-HEK cells (Ca2+ mobilization)” value at MRGPRX2 is reported as “did not activate”. For the same substance, at Mrgprb2, the “activation of Mrgprb2-HEK cells (Ca2+ mobilization)” value is on record as “did not activate”. In the test on LAD2 human mast cells, the β-hexosaminidase release entry was “did not activate”.

In the case of competence stimulating peptide [CSP], the “activation of MRGPRX2-HEK cells (Ca2+ mobilization)” value at MRGPRX2 was “activated”. At Mrgprb2, the “activation of Mrgprb2-HEK cells (Ca2+ mobilization)” value was “activated”.
